Assay results collected from several papers.
FGFR2: Fibroblast growth factor receptor 2 (FGFR2, Homo sapiens, UniProt P21802)
FGFR2 N549H: Fibroblast growth factor receptor 2 (FGFR2, Homo sapiens, UniProt P21802, N549H)

Structure (SMILES) | target | effect on | mode | method | tested at | measurement | result
C[C@@H]1CN(c2cc(-c3n[nH]c4ccc(OC5(C)CC5)cc34)ncn2)C[C@H](C)O1 | FGFR2 | cell-free assay | – | competition with immobilised ligand | 0.1 µM | remaining binding | 96%
CCCOc1ccc(OC)c(F)c1C(=O)c1ccc(C(=O)N[C@@H]2CNC[C@H]2NC(=O)c2ccc3[nH]ncc3c2)cc1 | FGFR2 | enzyme activity | inhibitor | – | 10 µM | remaining activity | 70%
Cc1ccc(NC(=O)c2ccc(C)c(C(F)(F)F)c2)cc1C#Cc1nn(C2CCC(O)CC2)c2ncnc(N)c12 (centres unmarked) | FGFR2 N549H | cell-free assay | – | – | 10 µM | remaining signal | -1%
Cc1noc([C@H]2C[C@@H](c3ccc(C(F)(F)F)cc3)CN(C(=O)N3CCS(=O)(=O)C3)C2)n1 | FGFR2 | cell-free assay | – | competition with immobilised ligand | 1 µM | remaining binding | 85%
CC(C)(C)c1nc(-c2cccc(NS(=O)(=O)c3c(F)cccc3F)c2F)c(-c2ccnc(N)n2)s1 | FGFR2 | enzyme activity | inhibitor | radiometric | 1 µM | remaining activity | 92%
CN([C@@H]1CCc2c(CC(=O)O)c3ccccc3n2C1)S(=O)(=O)c1ccc(F)cc1 | FGFR2 | cell-free assay | – | competition with immobilised ligand | 1 µM | remaining binding | 80%
COc1cc2c(Nc3ccc(Br)cc3F)ncnc2cc1OCC1CCN(C)CC1 | FGFR2 | cell-free assay | – | – | 0.5 µM | remaining signal | 38.4%
CCN(CC)CCNC(=O)c1c(C)[nH]c(/C=C2\C(=O)Nc3ccc(F)cc32)c1C | FGFR2 | enzyme activity | inhibitor | – | 0.3 µM | inhibition | 36%
O=C(Nc1cnn(-c2csc(C(=O)NC3COC3)c2)c1)Nc1ccccc1Cl | FGFR2 | enzyme activity | inhibitor | – | 5 µM | remaining activity | 95.6%
O=C1NC(=O)c2cc(Nc3ccc(F)cc3)c(Nc3ccc(F)cc3)cc21 | FGFR2 | cell-free assay | – | – | 0.5 µM | remaining signal | 102%
Cc1ccc(C(=O)NCc2ccsc2)cc1C#Cc1cn(C(C)C)c2ncnc(N)c12 | FGFR2 | enzyme activity | inhibitor | – | 1 µM | activity vs control | 55%
Cc1ccc(Nc2nccc(N(C)c3ccc4c(C)n(C)nc4c3)n2)cc1S(N)(=O)=O | FGFR2 | enzyme activity | inhibitor | – | 10 µM | inhibition | 99%
COc1ccc(COc2ccc(Cc3cnc(N)nc3N)cc2OC)cc1 | FGFR2 | cell-free assay | – | – | 0.5 µM | remaining signal | 102%
Cc1cc(NC(=O)c2cccc3cc(-c4cccc5[nH]nc(N)c45)ccc23)ccc1F | FGFR2 | enzyme activity | inhibitor | – | 0.1 µM | activity vs control | 98%
Cc1cnc(NC2CCOCC2)nc1-n1cnc(C(=O)NC(CN)c2cc(F)cc(Cl)c2)c1 (centres unmarked) | FGFR2 N549H | enzyme activity | inhibitor | radiometric | 1 µM | remaining activity | 99%
C[C@H](c1ccnc(Nc2nc3ccc(-c4cc(N(C)C)ncn4)cc3[nH]2)c1)N1CCN(C(=O)CC(F)(F)F)CC1 | FGFR2 | cell-free assay | – | competition with immobilised ligand | 0.1 µM | remaining binding | 100%
Cc1ccc(C(=O)Nc2ccc(CN3CCN(C)CC3)c(C(F)(F)F)c2)cc1C#Cc1cnc2cccnn12 | FGFR2 | cell-free assay | – | – | 23.5 nM | remaining signal | 32%
CC/C(=N\NC(=O)NCc1cccc(O)c1)c1ccc(O)c(C)c1O | Fibroblast growth factor receptor 2 (FGFR2, Homo sapiens, UniProt P21802, V564I) | enzyme activity | inhibitor | – | 0.1 µM | inhibition | -2.7%
O=c1nc(-c2ccccn2)sc2ccccc12 | FGFR2 | cell-free assay | – | competition with immobilised ligand | 1 µM | remaining binding | 100%
CS(=O)(=O)CCNCc1ccc(-c2ccc3ncnc(Nc4ccc(OCc5cccc(F)c5)c(Cl)c4)c3c2)o1 | FGFR2 | cell-free assay | – | – | 0.5 µM | remaining signal | 96.4%
O=C(Nc1cccnn1)N1CCC(=Cc2cccc(Oc3ccc(C(F)(F)F)cn3)c2)CC1 | FGFR2 | cell-free assay | – | competition with immobilised ligand | 1 µM | remaining binding | 96%
CNC(=O)c1cc(Oc2ccc(NC(=O)Nc3ccc(Cl)c(C(F)(F)F)c3)cc2)ccn1 | FGFR2 | enzyme activity | inhibitor | – | 0.3 µM | inhibition | 66%
CCc1ccccc1C(=O)Nc1n[nH]c2c(C)c(F)c(C3C(C#N)=C(C)N(C)C(C)=C3C#N)cc12 | FGFR2 | cell-free assay | – | competition with immobilised ligand | 1 µM | remaining binding | 83%
Nc1nc(Nc2ccc(S(N)(=O)=O)cc2)nn1C(=O)c1c(F)cccc1F | FGFR2 | cell-free assay | – | – | 0.5 µM | remaining signal | 79.7%
CNCc1ccccc1-c1csc([C@H](C)Nc2nc(C)nc3cc(OC)c(OC)cc23)c1 | FGFR2 | cell-free assay | – | competition with immobilised ligand | 1 µM | remaining binding | 94%
CN(C)C1CCN(CC#Cc2nn(C3CCCC3)c3nc(NCc4ccccc4)ncc23)C1 (centres unmarked) | FGFR2 | enzyme activity | inhibitor | FRET | 1 µM | inhibition | 8%
